ChEMBL document CHEMBL4627406, “Amino Acids Bearing Aromatic or Heteroaromatic Substituents as a New Class of Ligands for the Lysosomal Sialic Acid Transporter Sialin” (J Med Chem, 2020)
The source made the active and inactive calls. The rule behind the calls is not given here.

biological target: T1, Sialin (Homo sapiens) (UniProt Q9NRA2); experiment: Inhibition of human recombinant-Sialin expressed in HEK293 cells assessed as reduction in [3H]Neu5Ac uptake at 30 to 300 uM incubated for 15 mins by liquid scintillation counting method; type: cell-based
T1 sequence (whole entry): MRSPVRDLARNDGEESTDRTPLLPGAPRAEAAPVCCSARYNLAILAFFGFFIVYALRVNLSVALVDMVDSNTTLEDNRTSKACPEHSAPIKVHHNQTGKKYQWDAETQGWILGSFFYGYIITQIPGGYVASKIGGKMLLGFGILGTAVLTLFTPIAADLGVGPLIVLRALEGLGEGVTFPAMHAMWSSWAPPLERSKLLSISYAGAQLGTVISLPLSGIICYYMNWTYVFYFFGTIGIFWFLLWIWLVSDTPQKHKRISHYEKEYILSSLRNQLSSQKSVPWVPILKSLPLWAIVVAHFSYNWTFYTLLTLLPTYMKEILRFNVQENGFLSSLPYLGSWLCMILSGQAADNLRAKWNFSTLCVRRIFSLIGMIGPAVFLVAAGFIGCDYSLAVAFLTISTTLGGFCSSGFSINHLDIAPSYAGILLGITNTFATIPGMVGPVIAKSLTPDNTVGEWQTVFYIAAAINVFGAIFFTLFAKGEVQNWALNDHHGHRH
Summary of the method: (§1)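 HEK293 cells expressing EGFP-human sialin L22G/L23G (sorting mutant at the plasma membrane), assayed 2 days after lipofection. Uptake of [3H]Neu5Ac (12.5 nM) over 15 min at room temperature in MES-Na+ pH 5.0 with inhibitor added together with tracer. Cells washed twice ice-cold, radioactivity counted by liquid scintillation. Dose-response run in triplicate, two to three independent experiments.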

Row | inhibition | Compound
1 | Dose-dependent effect | COc1ccc2c(CSC[C@H](NC(=O)OCC3c4ccccc4-c4ccccc43)C(=O)O)cc(=O)oc2c1
2 | Active | Cc1cc(C)cc(C(=O)N(C)[C@H](Cc2ccc(-c3ccccc3)cc2)C(=O)N[C@@H](Cc2c[nH]c3ccccc23)C(=O)O)c1
3 | Dose-dependent effect | O=C(N[C@@H](CSCc1cc(=O)oc2cc(O)c(Cl)cc12)C(=O)O)OCC1c2ccccc2-c2ccccc21
4 | Active | O=C(O)CN(CC(=O)O)Cc1cc2c(cc1O)Oc1cc(O)c(CN(CC(=O)O)CC(=O)O)cc1C21OC(=O)c2ccccc21
5 | Active | O=C(O)CN(CC(=O)O)c1ccccc1OCCOc1ccccc1N(CC(=O)O)CC(=O)O
6 | Active | O=C(O)[C@@H]1OCCOCCO[C@@H](C(=O)O)[C@H](C(=O)O)OCCOCCO[C@H]1C(=O)O
7 | Dose-dependent effect | COC(=O)CC[C@H](NC(=O)OCC1c2ccccc2-c2ccccc21)C(=O)O
8 | Active | CN(Cc1cnc2nc(N)nc(N)c2n1)c1ccc(C(=O)N[C@@H](CCC(=O)O)C(=O)O)cc1
9 | Active | CC(C)(C)OC(=O)NCc1ccc(C[C@@H](NC(=O)OCC2c3ccccc3-c3ccccc32)C(=O)O)cc1
10 | Active | O=C(NCCCC[C@H](NC(=O)OCC1c2ccccc2-c2ccccc21)C(=O)O)OCc1ccccc1

biological target: T1, Sialin (Homo sapiens); experiment: Inhibition of human recombinant-Sialin expressed in HEK293 cells assessed as reduction in [3H]Neu5Ac uptake at 30 uM incubated for 15 mins by liquid scintillation counting method; type: cell-based; summary of the method: as §1

Row | inhibition | Compound
11 | inactive | O=C(NCCCC[C@H](NC(=O)OCC1c2ccccc2-c2ccccc21)C(=O)O)OCC1c2ccccc2-c2ccccc21
12 | Active | CC(C)CC(NC(=O)OCC1c2ccccc2-c2ccccc21)C(=O)O (configuration not stated)
13 | Active | O=C(NCCCC[C@H](NC(=O)OCc1cc(=O)oc2cc(O)ccc12)C(=O)O)OCc1ccccc1
14 | Active | COc1ccc2c(CSC[C@H](NC(=O)OCC3c4ccccc4-c4ccccc43)C(=O)O)cc(=O)oc2c1
15 | Active | O=C(N[C@@H](CSCc1cc(=O)oc2cc(O)c(Cl)cc12)C(=O)O)OCC1c2ccccc2-c2ccccc21
16 | Active | CN(C)c1ccc2c(CC(=O)N[C@@H](CCCCNC(=O)OCc3ccccc3)C(=O)O)cc(=O)oc2c1
17 | inactive | O=C(OCc1cc(=O)oc2cc(O)ccc12)OCC1c2ccccc2-c2ccccc21
18 | Active | O=C(Cc1cc(=O)oc2cc(O)ccc12)N[C@@H](CCCCNC(=O)OCc1ccccc1)C(=O)O
19 | Active | O=C(N[C@@H](CS)C(=O)O)OCC1c2ccccc2-c2ccccc21
20 | inactive | O=C(O)[C@@H]1CCCN1C(=O)OCC1c2ccccc2-c2ccccc21
21 | Active | CN(C)c1ccc2c(CC(=O)NCCCC[C@H](NC(=O)OCC3c4ccccc4-c4ccccc43)C(=O)O)cc(=O)oc2c1
22 | Active | CC(C)(C)Oc1ccc(C[C@H](NC(=O)OCC2c3ccccc3-c3ccccc32)C(=O)O)cc1
23 | inactive | O=C(N[C@@H](CSCc1ccccc1)C(=O)O)OCC1c2ccccc2-c2ccccc21
24 | Active | COC(=O)CC[C@H](NC(=O)OCC1c2ccccc2-c2ccccc21)C(=O)O
25 | Active | O=C(N[C@@H](Cc1ccccc1)C(=O)O)OCC1c2ccccc2-c2ccccc21
26 | Active | COc1ccc(CSC[C@H](NC(=O)OCC2c3ccccc3-c3ccccc32)C(=O)O)cc1
27 | Active | CC(C)(C)SC[C@H](NC(=O)OCC1c2ccccc2-c2ccccc21)C(=O)O
28 | Active | CC[C@H](C)[C@H](NC(=O)OCC1c2ccccc2-c2ccccc21)C(=O)O
29 | Active | CC(C)(C)OC(=O)C[C@H](NC(=O)OCC1c2ccccc2-c2ccccc21)C(=O)O
30 | Active | O=C(Cc1cc(=O)oc2c3c4c(cc12)CCCN4CCC3)N[C@@H](CCCCNC(=O)OCc1ccccc1)C(=O)O
31 | inactive | O=C(NCCCC[C@H](NC(=O)c1cc(=O)[nH]c2ccccc12)C(=O)O)OCc1ccccc1
32 | Active | CCN(CC)c1ccc2c(CC(=O)N[C@@H](CCCCNC(=O)OCc3ccccc3)C(=O)O)cc(=O)oc2c1
